Data reported in ChEMBL document CHEMBL3271957 (J Med Chem, 1977).
In brackets after ≈: the same amount, converted by molar mass.

Legend:
[1] = system: Lacticaseibacillus rhamnosus; test: Antimicrobial activity against Lactobacillus casei ATCC 7469 assessed as growth inhibition; format: functional
[2] = molecular target: Dihydrofolate reductase (Lactobacillus casei, UniProt P00381); test: Inhibition of MTX-resistant Lactobacillus casei dihydrofolate reductase; parameters: species or system Lacticaseibacillus casei
Sequence of Dihydrofolate reductase (P00381 whole entry): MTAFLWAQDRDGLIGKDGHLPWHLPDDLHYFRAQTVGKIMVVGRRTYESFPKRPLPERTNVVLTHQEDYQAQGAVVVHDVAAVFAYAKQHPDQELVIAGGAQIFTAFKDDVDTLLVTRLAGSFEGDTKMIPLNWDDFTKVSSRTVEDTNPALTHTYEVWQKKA

[3] = molecular target: T1, Thymidylate synthase (Lactobacillus casei, UniProt P00469); test: Inhibition of MTX-resistant Lactobacillus casei thymidylate synthetase; parameters: species or system Lacticaseibacillus casei
T1 sequence (P00469 whole entry): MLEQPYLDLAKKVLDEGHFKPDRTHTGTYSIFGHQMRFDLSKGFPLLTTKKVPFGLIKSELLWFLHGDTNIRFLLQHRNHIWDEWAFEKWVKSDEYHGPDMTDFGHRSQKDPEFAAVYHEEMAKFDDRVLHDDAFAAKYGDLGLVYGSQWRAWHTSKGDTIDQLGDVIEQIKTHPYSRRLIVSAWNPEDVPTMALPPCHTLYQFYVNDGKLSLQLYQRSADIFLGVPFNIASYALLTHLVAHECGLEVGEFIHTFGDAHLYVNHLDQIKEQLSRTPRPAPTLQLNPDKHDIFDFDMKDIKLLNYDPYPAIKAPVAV

[4] = system: CCRF-CEM; test: Cytotoxicity against human CCRF-CEM cells; format: functional; conditions: read-out: ID50 (the source's name)
[5] = system: Mus musculus; test: Toxicity in BDF/1 hybrid mouse xenografted with mouse L1210 cells assessed as optimal nontoxic dose administered q3d on day 1, 4 and 7; format: organism-based; conditions: in vivo
Outline: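 Male BDF/1 hybrid mice received 10^5 L-1210 leukemia cells ip. Test agents in 0.1 M phosphate buffer (pH 8) were given ip 24 h after implantation (day 1) and again on days 4 and 7. The optimal nontoxic dose is expressed as mg/kg × 3; where marked, it is the highest nontoxic dose tested.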

[6] = system: L1210; test: Antitumor activity against mouse L1210 cells allografted in BDF/1 hybrid mouse assessed as increase in life span relative to control; format: functional
Outline: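 Male BDF/1 hybrid mice inoculated ip with 10^5 L-1210 leukemia cells; test agents dissolved in 0.1 M phosphate buffer (pH 8), given ip 24 h after implantation (day 1) and on days 4 and 7. Median survival times of treated (T) and control (C) groups compared; % ILS = 100 × (T/C − 1).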

[7] = Toxicity in BDF/1 hybrid mouse xenografted with mouse L1210 cells administered q3d on day 1, 4 and 7; format: organism-based; conditions: in vivo
Outline: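 Male BDF/1 hybrid mice carrying ip-inoculated L-1210 cells (10^5) dosed ip on days 1, 4 and 7 (first dose 24 h post-implant) with compound in 0.1 M phosphate buffer, pH 8. Value expressed as optimal nontoxic dose in mg/kg ×3; where the top level tested was nontoxic, the highest nontoxic dose tested is given.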

| Compound | GI50 [1] | IC50 [2] | IC50 [3] | IC50 [4] | Activity [5] | ILS [6] | MTD [7] |
| --- | --- | --- | --- | --- | --- | --- | --- |
| CCCCN1CC(CN(C)c2ccc(C(=O)N[C@@H](CCC(=O)O)C(=O)O)cc2)=Nc2c(N)nc(N)nc21 | 1.2 nM | 380 nM | 19 µM | 0.23 µg/mL (≈ 0.449 µM) | 100 mg/kg | 25% |  |
| CCN1CC(CN(C)c2ccc(C(=O)N[C@@H](CCC(=O)O)C(=O)O)cc2)=Nc2c(N)nc(N)nc21 | 0.35 nM | 900 nM | 20 µM | 0.27 µg/mL (≈ 0.557 µM) |  | 18% | 400 mg/kg |
| CN(CC1CNc2nc(N)nc(N)c2N1)c1ccc(C(=O)N[C@@H](CCC(=O)O)C(=O)O)cc1 (some centres not stated) | 0.14 nM | 200 nM | 5 µM |  |  |  |  |
| CN(CC1=Nc2c(N)nc(N)nc2N(Cc2cccc3ccccc23)C1)c1ccc(C(=O)N[C@@H](CCC(=O)O)C(=O)O)cc1 | 0.47 nM | 4500 nM | 16 µM | > 1 µg/mL |  | 0% | 400 mg/kg |
| CN(CC1=Nc2c(N)nc(N)nc2N(CC2CCCCC2)C1)c1ccc(C(=O)N[C@@H](CCC(=O)O)C(=O)O)cc1 | 3.5 nM | 870 nM | 17 µM | 0.14 µg/mL (≈ 0.253 µM) | 300 mg/kg | 27% |  |
| CN(Cc1cnc2nc(N)nc(N)c2n1)c1ccc(C(=O)N[C@@H](CCC(=O)O)C(=O)O)cc1 [METHOTREXATE] | 0.04 nM |  |  | 0.018 µg/mL (≈ 0.0396 µM) | 15 mg/kg | 70% |  |
| CCCCCCN1CC(CN(C)c2ccc(C(=O)N[C@@H](CCC(=O)O)C(=O)O)cc2)=Nc2c(N)nc(N)nc21 | 0.27 nM | 1800 nM | 43 µM | 0.58 µg/mL (≈ 1.07 µM) |  | 0% | 400 mg/kg |
| CN(CC1=Nc2c(N)nc(N)nc2N(C)C1)c1ccc(C(=O)N[C@@H](CCC(=O)O)C(=O)O)cc1 | 0.1 nM | 140 nM | 4 µM | 0.23 µg/mL (≈ 0.489 µM) | 300 mg/kg | 27% |  |
| CN(CC1=Nc2c(N)nc(N)nc2N(Cc2ccccc2)C1)c1ccc(C(=O)N[C@@H](CCC(=O)O)C(=O)O)cc1 | 0.35 nM | 740 nM | 8 µM | 0.78 µg/mL (≈ 1.43 µM) |  | 25% | 400 mg/kg |
| CN(CC1=Nc2c(N)nc(N)nc2N(Cc2ccc(Cl)c(Cl)c2)C1)c1ccc(C(=O)N[C@@H](CCC(=O)O)C(=O)O)cc1 | 19.4 nM | 3600 nM | 13 µM | > 1 µg/mL |  | 36% | 400 mg/kg |
| CN(CC1=Nc2c(N)nc(N)nc2NC1)c1ccc(C(=O)N[C@@H](CCC(=O)O)C(=O)O)cc1 | 0.02 nM | 20 nM | 1 µM | 0.021 µg/mL (≈ 0.046 µM) | 30 mg/kg | 9% |  |
| CN(CC1CN(C)c2nc(N)nc(N)c2N1)c1ccc(C(=O)N[C@@H](CCC(=O)O)C(=O)O)cc1 (some centres not stated) | 1.4 nM | 2500 nM | 39 µM | 0.14 µg/mL (≈ 0.296 µM) | 200 mg/kg | 9% |  |
